pIC50: −log10 of the molar value. Converted amounts (≈) assume the structure as drawn.
What was measured:
Trichophyton rubrum = experiment: Antimicrobial activity against Trichophyton rubrum IFO 9185 after 48 to 72 hrs by broth dilution method; type: functional
How it was run: (§1)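 For C. albicans, cells were grown 48 h at 28 °C in YPD broth (1% yeast extract, 2% peptone, 2% dextrose), centrifuged and washed twice in sterile distilled water. A. fumigatus, T. rubrum and T. mentagrophytes were grown on potato dextrose agar for 2 weeks at 28 °C. Compound stocks made in DMSO. Microtiter plates incubated 48–72 h at 28 °C. Read-out was the MIC.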

Staphylococcus aureus = experiment: Antimicrobial activity against Staphylococcus aureus ATCC 6538p after 24 hrs by broth dilution method; type: functional
How it was run: (§2)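 Test bacteria grown overnight at 37 °C in LB broth, centrifuged and washed twice in sterile distilled water. Compound stocks made in DMSO and diluted in broth. Each microtiter well received 10 µl of broth holding about 10⁵ cfu/ml of bacteria. Plates incubated 24 h at 37 °C. Read-out was the MIC.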

Micrococcus luteus = experiment: Antimicrobial activity against Micrococcus luteus IFO 12708 after 24 hrs by broth dilution method; type: functional; conditions: IFO 12708, 24 h; how it was run: as §2
[1] = tested on: Trichophyton mentagrophytes; experiment: Antimicrobial activity against Trichophyton mentagrophytes IFO 40996 after 48 to 72 hrs by broth dilution method; type: functional; how it was run: as §1
Candida albicans = experiment: Antimicrobial activity against Candida albicans ATCC 10231 after 48 to 72 hrs by broth dilution method; type: functional; how it was run: as §1
Proteus vulgaris = experiment: Antimicrobial activity against Proteus vulgaris ATCC 3851 after 24 hrs by broth dilution method; type: functional; conditions: ATCC 3851, 24 h; how it was run: as §2
Aspergillus fumigatus = experiment: Antimicrobial activity against Aspergillus fumigatus HIC 6094 after 48 to 72 hrs by broth dilution method; type: functional; how it was run: as §1
Isocitrate lyase = Isocitrate lyase (Candida albicans, UniProt Q9P8Q7); experiment: Inhibition of Candida albicans ATCC 10231 isocitrate lyase
Isocitrate lyase, sequence (Q9P8Q7 whole entry): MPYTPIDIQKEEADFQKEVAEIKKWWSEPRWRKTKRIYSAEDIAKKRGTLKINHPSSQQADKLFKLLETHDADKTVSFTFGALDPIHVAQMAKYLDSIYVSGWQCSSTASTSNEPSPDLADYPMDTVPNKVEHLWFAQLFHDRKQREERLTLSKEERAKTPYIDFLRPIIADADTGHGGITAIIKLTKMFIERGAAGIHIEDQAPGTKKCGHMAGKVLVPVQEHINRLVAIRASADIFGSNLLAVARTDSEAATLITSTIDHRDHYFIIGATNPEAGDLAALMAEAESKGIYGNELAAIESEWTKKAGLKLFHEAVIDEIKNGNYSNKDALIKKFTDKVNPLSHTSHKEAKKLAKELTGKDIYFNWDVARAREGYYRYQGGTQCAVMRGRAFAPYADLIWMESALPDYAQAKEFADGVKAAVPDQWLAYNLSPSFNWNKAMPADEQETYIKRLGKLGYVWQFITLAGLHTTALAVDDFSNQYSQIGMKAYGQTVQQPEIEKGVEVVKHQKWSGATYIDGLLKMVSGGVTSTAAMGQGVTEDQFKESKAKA

Bacillus subtilis = experiment: Antimicrobial activity against Bacillus subtilis ATCC 6633 after 24 hrs by broth dilution method; type: functional; conditions: ATCC 6633, 24 h; how it was run: as §2
Salmonella typhimurium = experiment: Antimicrobial activity against Salmonella Typhimurium ATCC 14028 after 24 hrs by broth dilution method; type: functional, Salmonella enterica subsp. enterica serovar Typhimurium; conditions: Salmonella enterica, ATCC 14028, 24 h; how it was run: as §2

SMILES	MIC (Trichophyton rubrum)	MIC (Staphylococcus aureus)	MIC (Micrococcus luteus)	MIC [1]	MIC (Candida albicans)	MIC (Proteus vulgaris)	MIC (Aspergillus fumigatus)	pIC50 (Isocitrate lyase)	MIC (Bacillus subtilis)	MIC (Salmonella typhimurium)
Oc1ccc(Oc2cc(O)c(O)cc2Br)cc1O	> 100 µg/mL	100 µg/mL (≈ 319 µM)	100 µg/mL (≈ 319 µM)	> 100 µg/mL	> 100 µg/mL	> 100 µg/mL	> 100 µg/mL	4.17	> 100 µg/mL	100 µg/mL (≈ 319 µM)
C[C@@H]1[C@H](O)[C@@H](C)/C=C/C=C/C=C/C=C/C=C/C=C/C=C/[C@H](O[C@@H]2O[C@H](C)[C@@H](O)[C@H](N)[C@@H]2O)C[C@@H]2O[C@](O)(C[C@@H](O)C[C@@H](O)[C@H](O)CC[C@@H](O)C[C@@H](O)CC(=O)O[C@H]1C)C[C@H](O)[C@H]2C(=O)O [AMPHOTERICIN B]	3.12 µg/mL (≈ 3.38 µM)			3.12 µg/mL (≈ 3.38 µM)	6.25 µg/mL (≈ 6.76 µM)		3.12 µg/mL (≈ 3.38 µM)			
Oc1ccc(COCc2ccc(O)c(O)c2)cc1O	> 100 µg/mL	> 100 µg/mL	> 100 µg/mL	> 100 µg/mL	> 100 µg/mL	> 100 µg/mL	> 100 µg/mL	< 3.42	> 100 µg/mL	> 100 µg/mL
Oc1cc(Br)c(Cc2cc(O)c(O)cc2Br)cc1O	> 100 µg/mL	25 µg/mL (≈ 64.1 µM)	12.5 µg/mL (≈ 32 µM)	50 µg/mL (≈ 128 µM)	> 100 µg/mL	25 µg/mL (≈ 64.1 µM)	> 100 µg/mL	4.34	25 µg/mL (≈ 64.1 µM)	25 µg/mL (≈ 64.1 µM)
Oc1cc(COCc2cc(O)c(O)c(Br)c2Br)c(Br)c(Br)c1O	> 100 µg/mL	> 100 µg/mL	> 100 µg/mL	> 100 µg/mL	> 100 µg/mL	> 100 µg/mL	> 100 µg/mL	4.55	> 100 µg/mL	> 100 µg/mL
O=C(c1cc(O)c(O)c(Br)c1)c1cc(O)c(O)c(Br)c1Br	> 100 µg/mL	100 µg/mL (≈ 207 µM)	50 µg/mL (≈ 104 µM)	> 100 µg/mL	100 µg/mL (≈ 207 µM)	100 µg/mL (≈ 207 µM)	> 100 µg/mL	5.58	50 µg/mL (≈ 104 µM)	100 µg/mL (≈ 207 µM)
CC1(C)S[C@@H]2[C@H](NC(=O)[C@H](N)c3ccccc3)C(=O)N2[C@H]1C(=O)O [AMPICILLIN]		1.56 µg/mL (≈ 4.46 µM)	3.12 µg/mL (≈ 8.93 µM)			3.12 µg/mL (≈ 8.93 µM)			1.56 µg/mL (≈ 4.46 µM)	1.56 µg/mL (≈ 4.46 µM)
Oc1cc(Br)c(CCc2cc(O)c(O)c(Br)c2Br)cc1O	> 100 µg/mL	100 µg/mL (≈ 207 µM)	100 µg/mL (≈ 207 µM)	> 100 µg/mL	100 µg/mL (≈ 207 µM)	100 µg/mL (≈ 207 µM)	> 100 µg/mL	4.83	50 µg/mL (≈ 104 µM)	100 µg/mL (≈ 207 µM)
Oc1ccc(CCc2ccc(O)c(O)c2)cc1O	> 100 µg/mL	50 µg/mL (≈ 203 µM)	100 µg/mL (≈ 406 µM)	100 µg/mL (≈ 406 µM)	> 100 µg/mL	100 µg/mL (≈ 406 µM)	> 100 µg/mL	4.23	100 µg/mL (≈ 406 µM)	100 µg/mL (≈ 406 µM)
Oc1cc(Br)c(Oc2cc(O)c(O)cc2Br)cc1O	> 100 µg/mL	100 µg/mL (≈ 255 µM)	50 µg/mL (≈ 128 µM)	> 100 µg/mL	> 100 µg/mL	100 µg/mL (≈ 255 µM)	> 100 µg/mL	4.51	100 µg/mL (≈ 255 µM)	100 µg/mL (≈ 255 µM)
Oc1cc(Oc2cc(O)c(O)c(Br)c2Br)c(Br)c(Br)c1O	12.5 µg/mL (≈ 22.7 µM)	50 µg/mL (≈ 90.9 µM)	50 µg/mL (≈ 90.9 µM)	25 µg/mL (≈ 45.5 µM)	25 µg/mL (≈ 45.5 µM)	25 µg/mL (≈ 45.5 µM)	25 µg/mL (≈ 45.5 µM)	4.93	25 µg/mL (≈ 45.5 µM)	50 µg/mL (≈ 90.9 µM)
O=C(c1ccc(O)c(O)c1)c1ccc(O)c(O)c1	> 100 µg/mL	> 100 µg/mL	> 100 µg/mL	> 100 µg/mL	> 100 µg/mL	> 100 µg/mL	> 100 µg/mL	4.65	> 100 µg/mL	> 100 µg/mL
O=C(c1cc(O)c(O)c(Br)c1)c1cc(O)c(O)c(Br)c1	> 100 µg/mL	> 100 µg/mL	100 µg/mL (≈ 248 µM)	> 100 µg/mL	> 100 µg/mL	> 100 µg/mL	> 100 µg/mL	5.05	100 µg/mL (≈ 248 µM)	> 100 µg/mL
Oc1cc(Cc2cc(O)c(O)c(Br)c2Br)c(Br)c(Br)c1O	1.56 µg/mL (≈ 2.85 µM)	25 µg/mL (≈ 45.6 µM)	25 µg/mL (≈ 45.6 µM)	1.56 µg/mL (≈ 2.85 µM)	1.56 µg/mL (≈ 2.85 µM)	50 µg/mL (≈ 91.3 µM)	0.78 µg/mL (≈ 1.42 µM)	4.73	25 µg/mL (≈ 45.6 µM)	50 µg/mL (≈ 91.3 µM)
Oc1cc(Br)c(COCc2cc(O)c(O)c(Br)c2Br)cc1O	> 100 µg/mL	> 100 µg/mL	> 100 µg/mL	> 100 µg/mL	> 100 µg/mL	> 100 µg/mL	> 100 µg/mL	4.81	> 100 µg/mL	> 100 µg/mL
Oc1ccc(Oc2ccc(O)c(O)c2)cc1O	> 100 µg/mL	50 µg/mL (≈ 213 µM)	100 µg/mL (≈ 427 µM)	> 100 µg/mL	> 100 µg/mL	> 100 µg/mL	> 100 µg/mL	< 4.00	> 100 µg/mL	100 µg/mL (≈ 427 µM)
Oc1cc(Br)c(CCc2cc(O)c(O)cc2Br)cc1O	50 µg/mL (≈ 124 µM)	50 µg/mL (≈ 124 µM)	50 µg/mL (≈ 124 µM)	100 µg/mL (≈ 247 µM)	50 µg/mL (≈ 124 µM)	50 µg/mL (≈ 124 µM)	50 µg/mL (≈ 124 µM)	4.67	50 µg/mL (≈ 124 µM)	50 µg/mL (≈ 124 µM)

Source: ChEMBL document CHEMBL1268941, “Bromophenols as Candida albicans isocitrate lyase inhibitors” (Bioorg Med Chem Lett, 2010)
